Laboratory results taken from ChEMBL document CHEMBL3779805, “Orally bioavailable pyridine and pyrimidine-based Factor XIa inhibitors: Discovery of the methyl N-phenyl carbamate P2 prime group” (Bioorg Med Chem, 2016).

Assays:
[1] = Oral bioavailability in beagle dog plasma at 0.43 mg/kg by LC-MS/MS method; format: ADME, organism-based, Canis lupus familiaris
Summary of the method: (§1)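 Dogs dosed iv and po in N-in-1 (cassette) format. The same vehicle was used for both routes: 70% water, 10% ethanol, 10% dimethylacetamide, 10% polypropylene glycol.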

Canis familiaris [2] = assay: Clearance in beagle dog plasma at 0.27 mg/kg, iv and 0.43 mg/kg, po administered in cassette format by LC-MS/MS method; format: ADME, organism-based, Canis lupus familiaris; settings: in vivo; summary of the method: as §1
Coagulation factor XI = Coagulation factor XI (Homo sapiens, UniProt P03951)
[3] = Inhibition of human […] chymotrypsin assessed as reduction in release of p-nitroaniline after 10 to 120 mins by Michaelis-Menten equation analysis
Canis familiaris [4] = assay: Volume of distribution at steady state in beagle dog plasma at 0.27 mg/kg, iv and 0.43 mg/kg, po by LC-MS/MS method; format: ADME, organism-based, Canis lupus familiaris; settings: in vivo; summary of the method: as §1
Plasma = assay: Anticoagulant activity in human plasma assessed as concentration required for 50% increase in activated partial thromboplastin time by automated coagulation analyzer; format: functional
Summary of the method: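 aPTT clotting assay in pooled normal human plasma on an automated coagulation analyzer with commercial reagents. EC1.5x is the inhibitor plasma concentration giving a 50% increase in clotting time over the no-inhibitor control.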

Canis familiaris [5] = assay: Half life in beagle dog plasma at 0.27 mg/kg, iv and 0.43 mg/kg, po by LC-MS/MS method; format: ADME, organism-based, Canis lupus familiaris; settings: in vivo; summary of the method: as §1
[6] = Oral bioavailability in beagle dog plasma at 0.2 mg/kg by LC-MS/MS method; format: ADME, organism-based, Canis lupus familiaris; summary of the method: as §1
Canis familiaris [7] = assay: (§2) Clearance in beagle dog plasma at 0.2 mg/kg, iv and 0.2 mg/kg, po administered in cassette format by LC-MS/MS method; format: ADME, organism-based, Canis lupus familiaris; settings: in vivo; summary of the method: as §1
[8] = AUC in beagle dog plasma at 0.2 mg/kg, iv and 0.2 mg/kg, po by LC-MS/MS method; format: ADME, organism-based, Canis lupus familiaris; summary of the method: as §1
Coagulation factor X = Coagulation factor X (Homo sapiens, UniProt P00742); assay: Inhibition of human coagulation factor 10a assessed as reduction in release of p-nitroaniline after 10 to 120 mins by Michaelis-Menten equation analysis
Summary of the method: (§3)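 Purified human enzymes with commercial synthetic peptide substrates. IC50 from 4–11 inhibitor concentrations, run in duplicate at a fixed substrate concentration (standard error <20%). Ki = IC50/(1+S/Km), assuming competitive inhibition.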

Coagulation factor VII = target: T1, Coagulation factor VII (Homo sapiens, UniProt P08709); assay: Inhibition of human coagulation factor 7a assessed as reduction in release of p-nitroaniline after 10 to 120 mins by Michaelis-Menten equation analysis; summary of the method: as §3
T1 sequence (P08709 whole entry): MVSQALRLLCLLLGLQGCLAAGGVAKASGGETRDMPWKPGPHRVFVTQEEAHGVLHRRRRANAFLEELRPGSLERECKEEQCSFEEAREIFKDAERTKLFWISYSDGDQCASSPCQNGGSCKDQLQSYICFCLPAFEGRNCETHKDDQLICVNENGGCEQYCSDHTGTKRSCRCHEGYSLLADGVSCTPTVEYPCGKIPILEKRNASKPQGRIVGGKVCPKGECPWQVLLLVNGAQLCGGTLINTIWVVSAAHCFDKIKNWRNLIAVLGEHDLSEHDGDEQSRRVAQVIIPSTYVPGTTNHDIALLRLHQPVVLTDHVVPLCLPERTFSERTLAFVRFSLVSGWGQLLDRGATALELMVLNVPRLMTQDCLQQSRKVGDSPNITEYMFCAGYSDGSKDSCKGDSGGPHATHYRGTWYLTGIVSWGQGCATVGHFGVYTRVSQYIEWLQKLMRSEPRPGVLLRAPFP

Plasma kallikrein = Plasma kallikrein (Homo sapiens, UniProt P03952); assay: Inhibition of human plasma kallikrein assessed as reduction in release of p-nitroaniline after 10 to 120 mins by Michaelis-Menten equation analysis; format: cell-free; summary of the method: as §3
[9] = target: Urokinase-type plasminogen activator (Homo sapiens, UniProt P00749); assay: Inhibition of human urokinase assessed as reduction in release of p-nitroaniline after 10 to 120 mins by Michaelis-Menten equation analysis; summary of the method: as §3
Trypsin = Trypsin (Homo sapiens, UniProt P07477+P07478+P35030); assay: Inhibition of human coagulation trypsin assessed as reduction in release of p-nitroaniline after 10 to 120 mins by Michaelis-Menten equation analysis; format: protein assay; summary of the method: as §3
Coagulation factor IX = Coagulation factor IX (Homo sapiens, UniProt P00740); assay: Inhibition of human coagulation factor 9a assessed as reduction in release of p-nitroaniline after 10 to 120 mins by Michaelis-Menten equation analysis; summary of the method: as §3
Prothrombin = Prothrombin (Homo sapiens, UniProt P00734); assay: Inhibition of human coagulation thrombin assessed as reduction in release of p-nitroaniline after 10 to 120 mins by Michaelis-Menten equation analysis; summary of the method: as §3
[10] = target: Tissue-type plasminogen activator (Homo sapiens, UniProt P00750); assay: Inhibition of human TPA assessed as reduction in release of p-nitroaniline after 10 to 120 mins by Michaelis-Menten equation analysis; summary of the method: as §3
[11] = target: Vitamin K-dependent protein C (Homo sapiens, UniProt P04070); assay: Inhibition of human activated protein C assessed as reduction in release of p-nitroaniline after 10 to 120 mins by Michaelis-Menten equation analysis; summary of the method: as §3
Plasminogen = Plasminogen (Homo sapiens, UniProt P00747); assay: Inhibition of human plasmin assessed as reduction in release of p-nitroaniline after 10 to 120 mins by Michaelis-Menten equation analysis; summary of the method: as §3
[12] = (§4) Half life in beagle dog plasma at 0.2 mg/kg, iv and 0.2 mg/kg, po by LC-MS/MS method; format: ADME, organism-based, Canis lupus familiaris; settings: beagle, plasma; summary of the method: as §1
[13] = (§5) Volume of distribution at steady state in beagle dog plasma at 0.2 mg/kg, iv and 0.2 mg/kg, po by LC-MS/MS method; format: ADME, organism-based, Canis lupus familiaris; settings: beagle, plasma, read-out: Vdss; summary of the method: as §1
[14] = as §2; format: ADME, organism-based, Canis lupus familiaris; settings: beagle, plasma; summary of the method: as §1
[15] = Volume of distribution at steady state in beagle dog plasma at 0.2 mg/kg, iv and 0.29 mg/kg, po by LC-MS/MS method; format: ADME, organism-based, Canis lupus familiaris; settings: read-out: Vdss; summary of the method: as §1
[16] = Half life in beagle dog plasma at 0.2 mg/kg, iv and 0.29 mg/kg, po by LC-MS/MS method; format: ADME, organism-based, Canis lupus familiaris; summary of the method: as §1
[17] = Oral bioavailability in beagle dog plasma at 0.29 mg/kg by LC-MS/MS method; format: ADME, organism-based, Canis lupus familiaris; summary of the method: as §1
[18] = Clearance in beagle dog plasma at 0.2 mg/kg, iv and 0.29 mg/kg, po administered in cassette format by LC-MS/MS method; format: ADME, organism-based, Canis lupus familiaris; summary of the method: as §1
[19] = AUC in beagle dog plasma at 0.2 mg/kg, iv and 0.29 mg/kg, po by LC-MS/MS method; format: ADME, organism-based, Canis lupus familiaris; summary of the method: as §1
Canis familiaris [20] = assay: as §4; format: ADME, organism-based, Canis lupus familiaris; settings: in vivo; summary of the method: as §1
Canis familiaris [21] = assay: as §5; format: ADME, organism-based, Canis lupus familiaris; settings: in vivo; summary of the method: as §1
[22] = Clearance in beagle dog plasma at 0.28 mg/kg, iv and 0.62 mg/kg, po administered in cassette format by LC-MS/MS method; format: ADME, organism-based, Canis lupus familiaris; summary of the method: as §1
[23] = Volume of distribution at steady state in beagle dog plasma at 0.28 mg/kg, iv and 0.62 mg/kg, po by LC-MS/MS method; format: ADME, organism-based, Canis lupus familiaris; settings: read-out: Vdss; summary of the method: as §1
[24] = AUC in beagle dog plasma at 0.28 mg/kg, iv and 0.62 mg/kg, po by LC-MS/MS method; format: ADME, organism-based, Canis lupus familiaris; summary of the method: as §1
[25] = Half life in beagle dog plasma at 0.28 mg/kg, iv and 0.62 mg/kg, po by LC-MS/MS method; format: ADME, organism-based, Canis lupus familiaris; summary of the method: as §1
[26] = Oral bioavailability in beagle dog plasma at 0.62 mg/kg by LC-MS/MS method; format: ADME, organism-based, Canis lupus familiaris; summary of the method: as §1

Sequence of Coagulation factor XI (P03951 19-387 limits assumed): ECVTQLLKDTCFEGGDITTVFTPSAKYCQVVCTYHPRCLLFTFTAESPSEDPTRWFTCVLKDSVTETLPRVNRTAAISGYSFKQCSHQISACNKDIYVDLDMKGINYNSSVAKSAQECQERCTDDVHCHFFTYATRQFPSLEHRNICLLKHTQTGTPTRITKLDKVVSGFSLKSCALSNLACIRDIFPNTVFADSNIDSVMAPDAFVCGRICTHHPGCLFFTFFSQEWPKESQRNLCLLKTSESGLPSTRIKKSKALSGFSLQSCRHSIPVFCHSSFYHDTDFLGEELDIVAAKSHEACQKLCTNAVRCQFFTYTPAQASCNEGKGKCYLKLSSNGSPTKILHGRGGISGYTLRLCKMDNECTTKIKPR
Sequence of Coagulation factor XI (P03951 388-625 limits assumed): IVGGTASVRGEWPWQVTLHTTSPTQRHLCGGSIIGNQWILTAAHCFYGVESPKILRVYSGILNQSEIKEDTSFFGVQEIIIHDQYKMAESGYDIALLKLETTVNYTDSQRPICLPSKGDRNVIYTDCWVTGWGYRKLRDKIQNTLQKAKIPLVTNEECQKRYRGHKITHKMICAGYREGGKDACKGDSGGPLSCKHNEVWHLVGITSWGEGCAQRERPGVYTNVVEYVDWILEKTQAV
Sequence of Tissue-type plasminogen activator (P00750 whole entry): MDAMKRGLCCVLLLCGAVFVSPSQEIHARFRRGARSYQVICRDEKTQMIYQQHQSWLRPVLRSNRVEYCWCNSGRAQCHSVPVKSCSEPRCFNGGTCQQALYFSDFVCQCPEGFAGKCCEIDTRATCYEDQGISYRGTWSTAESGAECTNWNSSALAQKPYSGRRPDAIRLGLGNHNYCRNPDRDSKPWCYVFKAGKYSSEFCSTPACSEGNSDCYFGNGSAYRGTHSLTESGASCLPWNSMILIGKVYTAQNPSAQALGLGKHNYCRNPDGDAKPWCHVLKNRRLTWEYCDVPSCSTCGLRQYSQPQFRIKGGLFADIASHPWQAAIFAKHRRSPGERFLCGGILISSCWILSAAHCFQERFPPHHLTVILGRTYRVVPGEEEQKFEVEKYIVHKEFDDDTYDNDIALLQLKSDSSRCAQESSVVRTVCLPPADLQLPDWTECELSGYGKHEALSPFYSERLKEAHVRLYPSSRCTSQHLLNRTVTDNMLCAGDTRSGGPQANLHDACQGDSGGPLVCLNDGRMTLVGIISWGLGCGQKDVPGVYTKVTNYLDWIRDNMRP
Sequence of Plasminogen (P00747 97-580 limits assumed): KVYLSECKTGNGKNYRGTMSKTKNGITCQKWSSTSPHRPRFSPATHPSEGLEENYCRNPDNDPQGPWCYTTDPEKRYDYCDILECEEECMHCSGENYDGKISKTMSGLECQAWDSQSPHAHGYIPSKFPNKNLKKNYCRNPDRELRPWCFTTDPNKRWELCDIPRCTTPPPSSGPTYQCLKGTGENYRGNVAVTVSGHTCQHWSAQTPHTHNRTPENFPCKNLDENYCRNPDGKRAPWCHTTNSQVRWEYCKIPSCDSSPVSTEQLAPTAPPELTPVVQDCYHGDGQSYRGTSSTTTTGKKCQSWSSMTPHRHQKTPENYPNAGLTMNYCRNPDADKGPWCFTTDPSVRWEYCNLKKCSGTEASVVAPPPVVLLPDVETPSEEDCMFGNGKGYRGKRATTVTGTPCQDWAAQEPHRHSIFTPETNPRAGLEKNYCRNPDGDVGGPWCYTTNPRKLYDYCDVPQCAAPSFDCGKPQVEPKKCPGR
Sequence of Plasminogen (P00747 581-810 limits assumed): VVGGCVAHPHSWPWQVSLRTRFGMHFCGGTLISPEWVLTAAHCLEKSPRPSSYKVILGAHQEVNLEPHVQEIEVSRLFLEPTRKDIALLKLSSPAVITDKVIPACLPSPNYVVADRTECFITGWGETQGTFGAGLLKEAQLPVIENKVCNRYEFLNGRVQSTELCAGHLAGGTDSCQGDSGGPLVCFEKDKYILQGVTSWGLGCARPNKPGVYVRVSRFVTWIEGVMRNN
Sequence of Plasma kallikrein (P03952 20-390 limits assumed): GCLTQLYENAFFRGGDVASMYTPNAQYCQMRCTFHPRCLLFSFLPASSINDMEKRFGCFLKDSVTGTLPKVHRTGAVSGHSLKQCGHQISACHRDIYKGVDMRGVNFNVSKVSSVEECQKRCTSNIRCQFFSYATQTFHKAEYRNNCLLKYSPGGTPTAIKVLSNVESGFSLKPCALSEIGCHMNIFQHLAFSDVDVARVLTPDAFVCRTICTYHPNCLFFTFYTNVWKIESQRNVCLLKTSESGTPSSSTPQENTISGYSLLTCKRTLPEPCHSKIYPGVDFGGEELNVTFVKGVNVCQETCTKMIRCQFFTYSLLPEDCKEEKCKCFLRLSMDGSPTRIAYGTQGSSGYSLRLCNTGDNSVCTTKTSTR
Sequence of Plasma kallikrein (P03952 391-638 limits assumed): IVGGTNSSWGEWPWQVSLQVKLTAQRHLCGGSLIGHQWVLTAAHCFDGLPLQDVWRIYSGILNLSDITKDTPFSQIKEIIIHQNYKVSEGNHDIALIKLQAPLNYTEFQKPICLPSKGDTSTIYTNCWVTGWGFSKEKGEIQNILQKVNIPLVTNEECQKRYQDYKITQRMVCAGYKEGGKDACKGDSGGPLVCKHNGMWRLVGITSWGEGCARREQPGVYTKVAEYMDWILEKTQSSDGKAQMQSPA
Sequence of Coagulation factor IX (P00740 47-191 limits assumed): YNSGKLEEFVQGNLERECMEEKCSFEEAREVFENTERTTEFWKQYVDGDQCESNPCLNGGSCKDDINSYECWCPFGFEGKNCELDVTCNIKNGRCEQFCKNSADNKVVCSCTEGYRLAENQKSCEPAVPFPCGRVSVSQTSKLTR
Sequence of Coagulation factor IX (P00740 227-461 limits assumed): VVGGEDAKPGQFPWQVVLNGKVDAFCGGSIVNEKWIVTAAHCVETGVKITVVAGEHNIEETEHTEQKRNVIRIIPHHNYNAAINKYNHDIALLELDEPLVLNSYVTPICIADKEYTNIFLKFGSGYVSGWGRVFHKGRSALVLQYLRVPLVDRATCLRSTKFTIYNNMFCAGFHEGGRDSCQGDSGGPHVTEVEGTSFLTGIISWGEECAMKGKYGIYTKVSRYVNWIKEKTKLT
Sequence of Vitamin K-dependent protein C (P04070 43-197 limits assumed): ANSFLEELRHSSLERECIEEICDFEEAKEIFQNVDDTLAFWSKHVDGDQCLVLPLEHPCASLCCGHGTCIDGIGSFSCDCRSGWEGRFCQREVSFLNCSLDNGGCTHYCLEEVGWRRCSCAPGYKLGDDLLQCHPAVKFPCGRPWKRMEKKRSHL
Sequence of Vitamin K-dependent protein C (P04070 212-461 limits assumed): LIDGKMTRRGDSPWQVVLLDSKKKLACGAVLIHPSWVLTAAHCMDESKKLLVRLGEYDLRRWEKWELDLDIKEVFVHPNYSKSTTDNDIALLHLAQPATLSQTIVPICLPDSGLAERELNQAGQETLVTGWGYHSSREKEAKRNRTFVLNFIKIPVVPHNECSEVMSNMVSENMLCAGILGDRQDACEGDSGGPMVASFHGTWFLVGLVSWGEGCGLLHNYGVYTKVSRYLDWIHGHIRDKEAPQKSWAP
Sequence of Coagulation factor X (P00742 41-179 limits assumed): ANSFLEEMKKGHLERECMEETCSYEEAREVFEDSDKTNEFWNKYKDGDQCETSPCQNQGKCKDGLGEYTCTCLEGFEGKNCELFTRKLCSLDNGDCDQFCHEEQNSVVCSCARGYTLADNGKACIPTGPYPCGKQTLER
Sequence of Coagulation factor X (P00742 235-488 limits assumed): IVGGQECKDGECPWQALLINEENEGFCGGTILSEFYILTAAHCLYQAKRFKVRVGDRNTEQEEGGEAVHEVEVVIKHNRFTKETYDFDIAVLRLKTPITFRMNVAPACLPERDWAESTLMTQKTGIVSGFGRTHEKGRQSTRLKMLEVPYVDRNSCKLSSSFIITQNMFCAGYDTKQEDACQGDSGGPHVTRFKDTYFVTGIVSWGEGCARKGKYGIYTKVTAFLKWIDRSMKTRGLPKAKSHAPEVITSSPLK

NC[C@H]1CC[C@H](C(=O)N[C@@H](Cc2ccccc2)c2cc(-c3ccc4c(N)n[nH]c4c3)ccn2)CC1
bioavailability [1]: 0% | clearance (Canis familiaris [2]): 50 mL/min/kg | Ki (Coagulation factor XI): 7.2 nM | Ki [3]: > 20.8 µM | Vdss (Canis familiaris [4]): 3.4 L/kg | EC1.5 (Plasma): 0.5 µM | t1/2 (Canis familiaris [5]): 1.2 h

NC[C@H]1CC[C@H](C(=O)N[C@@H](Cc2ccccc2)c2nc(-c3ccc4c(N)n[nH]c4c3)c(Cl)[nH]2)CC1
EC1.5 (Plasma): 0.32 µM

COC(=O)Nc1ccc(-c2c[nH]c([C@H](Cc3ccccc3)NC(=O)/C=C/c3cc(Cl)ccc3-n3cnnn3)n2)cc1
bioavailability [6]: 10% | clearance (Canis familiaris [7]): 21 mL/min/kg | AUC [8]: 0.03 µM·h | EC1.5 (Plasma): 8.6 µM

COC(=O)Nc1ccc(-c2cncc([C@H](Cc3ccccc3)NC(=O)[C@H]3CC[C@H](CN)CC3)c2)cc1
Ki (Coagulation factor XI): 8.4 nM | EC1.5 (Plasma): 1.3 µM

COC(=O)Nc1ccc(-c2cccc([C@H](Cc3ccccc3)NC(=O)[C@H]3CC[C@H](CN)CC3)c2)cc1
Ki (Coagulation factor XI): 17 nM | EC1.5 (Plasma): 13 µM

NC[C@H]1CC[C@H](C(=O)N[C@@H](Cc2ccccc2)c2cc(-c3ccc4[nH]nc(O)c4c3)ccn2)CC1
Ki (Coagulation factor X): > 9 µM | Ki (Coagulation factor VII): > 15.2 µM | Ki (Plasma kallikrein): 550 nM | Ki (Coagulation factor XI): 3.7 nM | Ki [9]: > 14.1 µM | Ki (Trypsin): 999 nM | Ki [3]: > 20.8 µM | Ki (Coagulation factor IX): > 34.9 µM | Ki (Prothrombin): > 12.6 µM | Ki [10]: > 21.9 µM | Ki [11]: > 30.2 µM | EC1.5 (Plasma): 0.4 µM | Ki (Plasminogen): > 22.1 µM

COC(=O)Nc1ccc(-c2cc([C@H](Cc3ccccc3)NC(=O)[C@H]3CC[C@H](CN)CC3)ccn2)cc1
Ki (Coagulation factor XI): 7.9 nM | EC1.5 (Plasma): 0.9 µM

NC[C@H]1CC[C@H](C(=O)N[C@@H](Cc2ccccc2)c2cc(-c3ccc4c(N)noc4c3)ccn2)CC1
Ki (Coagulation factor XI): 3.8 nM | EC1.5 (Plasma): 0.6 µM

NC[C@H]1CC[C@H](C(=O)N[C@H](Cc2ccccc2)c2cc(-c3ccc4c(N)noc4c3)ccn2)CC1
Ki (Coagulation factor XI): 3.2 nM

COC(=O)Nc1ccc(-c2cc([C@H](Cc3ccccc3)NC(=O)/C=C/c3cc(Cl)ccc3-n3cnnn3)ncn2)cc1
bioavailability [6]: 28% | half-life [12]: 408 min | Vd [13]: 4 L/kg | clearance [14]: 0.122 mL/min/kg | Ki (Coagulation factor XI): 6.7 nM | AUC [8]: 0.23 µM·h | EC1.5 (Plasma): 21 µM

COC(=O)Nc1ccc(-c2cc([C@H](Cc3ccccc3)NC(=O)[C@H]3CC[C@H](CN)CC3)ncn2)cc1
Vd [15]: 5.4 L/kg | Ki (Coagulation factor XI): 9.1 nM | half-life [16]: 192 min | bioavailability [17]: 66% | EC1.5 (Plasma): 1.2 µM | clearance [18]: 0.45 mL/min/kg | AUC [19]: 0.195 µM·h

COC(=O)Nc1ccc(-c2cc([C@H](Cc3ccccc3)NC(=O)/C=C/c3cc(Cl)ccc3-n3cnnn3)[nH]c(=O)c2)cc1
bioavailability [6]: 0% | t1/2 (Canis familiaris [20]): 1.5 h | Vdss (Canis familiaris [21]): 1.6 L/kg | clearance (Canis familiaris [7]): 30 mL/min/kg | Ki (Coagulation factor XI): 2.4 nM | EC1.5 (Plasma): 2.8 µM

COC(=O)Nc1ccc(-c2ccnc([C@H](Cc3ccccc3)NC(=O)[C@H]3CC[C@H](CN)CC3)c2)cc1
clearance [22]: 0.9 mL/min/kg | Vd [23]: 10 L/kg | Ki (Coagulation factor X): > 9 µM | Ki (Coagulation factor VII): > 12.2 µM | Ki (Plasma kallikrein): 42 nM | Ki (Coagulation factor XI): 6.3 nM | Ki [9]: > 14.1 µM | Ki (Trypsin): 101 nM | Ki [3]: > 20.8 µM | Ki (Coagulation factor IX): > 34.9 µM | Ki (Prothrombin): > 12.6 µM | Ki [10]: > 21.9 µM | AUC [24]: 0.194 µM·h | half-life [25]: 162 min | Ki [11]: > 30.2 µM | EC1.5 (Plasma): 2.6 µM | Ki (Plasminogen): > 22.1 µM | bioavailability [26]: 63%

NC[C@H]1CC[C@H](C(=O)NC(Cc2ccccc2)c2cc(-c3ccc4[nH]nc(O)c4c3)ccn2)CC1 (mixture of isomers)
Ki (Coagulation factor XI): 7.5 nM | EC1.5 (Plasma): 0.5 µM
